Measured values gathered from unrelated publications.
Compare with care: the assays were run in different laboratories. ≈ marks a conversion by molar mass, not a printed value.

SMILES	organism	test	system	setting	quantity	value
O=c1[nH]c(CCl)nc2scc(-c3ccccc3F)c12	Trypanosoma brucei	parasite growth, ATP luminescence	–	48 h	EC50	800 nM
c1coc(Nc2ncnc3ccc(-c4cncc(N5CCOCC5)n4)cc23)n1	Trypanosoma brucei	parasite growth, SYBR Green	–	48 h	GI50	25000 nM
C/C(=N\CCNCCNCC/N=C(\C)c1c(O)c2ccccc2oc1=O)c1c(O)c2ccccc2oc1=O	Penicillium verrucosum	microbial growth, broth dilution	–	48 h	MIC	31.2 µg/mL
O=[N+]([O-])c1ccc(Nc2ncnc3ccc(-c4cccc(N5CCOCC5)c4)cc23)cc1C(F)(F)F	Trypanosoma brucei	parasite growth, SYBR Green	GAMBIENSE	–	GI50	13 nM
CCS(=O)(=O)Oc1cc(C=NNC(=O)CSc2nc3c(C)cccc3c(=O)n2-c2ccccc2)ccc1OC	Candida albicans	microbial growth, well diffusion	–	20 µg/mL	inhibition zone	4 mm
Cc1c2c(nn1C)CSCc1cc(n(C)n1)CSc1cc(c3ccccc3c1)OCCCc1c(C(=O)O)n(C)c3c-2c(Cl)ccc13	Enterococcus faecium	microbial growth, broth dilution	–	clinical isolate	MIC50	12.5 µM (≈ 8.4 µg/mL)
O=c1[nH]c(CCl)nc2scc(-c3cccc(F)c3)c12	Trypanosoma brucei	parasite growth, ATP luminescence	–	48 h	EC50	1100 nM
C/C(=N\NC(=O)/N=C(\C)c1c(O)c2ccccc2oc1=O)c1c(O)c2ccccc2oc1=O	Penicillium verrucosum	microbial growth, broth dilution	–	48 h	MIC	62.5 µg/mL
Cn1cc(Nc2ncnc3ccc(-c4cccc(N5CCOCC5)c4)cc23)cn1	Trypanosoma brucei	parasite growth, SYBR Green	–	48 h	GI50	250 nM
CC(=O)NC[C@H]1CN(c2ccc(N3CCOCC3)c(F)c2)C(=O)O1	Enterococcus faecium	microbial growth	–	clinical isolate	MIC90	2 µg/mL (≈ 5.93 µM)
CN1CCC(Nc2ncnc3ccc(-c4cccc(N5CCOCC5)c4)cc23)CC1	Trypanosoma brucei	parasite growth, SYBR Green	–	48 h	GI50	4700 nM
OC(Cn1cncn1)(Cn1cncn1)c1ccc(F)cc1F	Candida albicans	microbial growth, broth dilution	58288	48 h	MIC	8 µM
C/C(=N\C(=S)/N=C(\C)c1c(O)c2ccccc2oc1=O)c1c(O)c2ccccc2oc1=O	Penicillium verrucosum	microbial growth, broth dilution	–	48 h	MIC	1.95 µg/mL
CCOC(=O)c1cnc2c([N+](=O)[O-])cc(C(F)(F)F)cc2c1NC1CC1	Trypanosoma brucei	parasite growth, resazurin	–	72 h	EC50	> 10000 nM
C/C(=N\C(=O)/N=C(\C)c1c(O)c2ccccc2oc1=O)c1c(O)c2ccccc2oc1=O	Penicillium verrucosum	microbial growth, broth dilution	–	48 h	MIC	62.5 µg/mL
CC(=O)N1CCN(c2ccc(OCC3COC(Cn4ccnc4)(c4ccc(Cl)cc4Cl)O3)cc2)CC1 (stereo not shown)	Candida albicans	microbial growth, broth dilution	SP3903	48 h	MIC	2 µM
CC1(C)S[C@@H]2[C@H](NC(=O)[C@H](N)c3ccccc3)C(=O)N2[C@H]1C(=O)O	Enterococcus faecium	microbial growth	–	clinical isolate	MIC90	> 128 µg/mL
FC(F)(F)c1cc(Nc2ncnc3ccc(-c4cccc(N5CCOCC5)c4)cc23)ccc1Cl	Trypanosoma brucei	parasite growth, SYBR Green	GAMBIENSE	–	GI50	250 nM
C[C@@H]1[C@H](O)[C@@H](C)/C=C/C=C/C=C/C=C/C=C/C=C/C=C/[C@H](O[C@@H]2O[C@H](C)[C@@H](O)[C@H](N)[C@@H]2O)C[C@@H]2O[C@](O)(C[C@@H](O)C[C@@H](O)[C@H](O)CC[C@@H](O)C[C@@H](O)CC(=O)O[C@H]1C)C[C@H](O)[C@H]2C(=O)O	Candida albicans	microbial growth, broth dilution	58288	48 h	MIC	< 0.25 µM
